The results in this text go back to ChEMBL document CHEMBL1121994, “Ammonium 7H-purin-6-yl 1-Thio-beta-D-glucopyranosiduronate, a latent, selective anticancer agent” (J Med Chem, 1982).

Common to all, as to assay type: ADME
Series [1] in a line: Maximum velocity was determined at pH 4.4. Summed up: (§1)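 Bovine β-glucuronidase in 0.1 M potassium acetate buffer, μ = 0.1 M (KCl), 30 °C. Substrate 4.0×10⁻⁴ to 4.8×10⁻³ M final. Enzyme (30 FU; 42 000 FU when substrate was given in Me₂SO) was added after 20 min; at pH 3.38 the substrate was also added after 20 min. Initial rates came from ΔA/min at 324 nm (Δε = 2×10⁴ M⁻¹cm⁻¹), in duplicate. Vmax was normalized per Fishman unit.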

Series [2] is filed under the species Bos taurus. In words: Michaelis constant for hydrolysis catalyzed by Bovine Liver beta-Glucuronidase at pH 5.58. The following applies: cattle. In outline:
as §1

For series [3], the species on record is Bos taurus. As to the kind of experiment: Michaelis constant for hydrolysis catalyzed by Bovine Liver beta-Glucuronidase at pH 4.7. Conditions: cattle. Summed up: as §1
The species named for series [4] is Bos taurus. In words: Michaelis constant for hydrolysis catalyzed by Bovine Liver beta-Glucuronidase at pH 4.40. Conditions: cattle, pH 4.4. In outline:
as §1

The nature of series [5]: Maximum velocity was determined at pH 3.38. Summed up:
as §1

The species entered for series [6] is Bos taurus. As to the kind of experiment: Michaelis constant for hydrolysis catalyzed by Bovine Liver beta-Glucuronidase at pH 3.38. The following applies: cattle. Summed up:
as §1

The nature of series [7]: Maximum velocity was determined at pH 4.7. In outline:
as §1

The nature of series [8]: Maximum velocity was determined at pH 5.58. Summed up: as §1
Series [9] can be described thus: Maximum velocity was determined at pH 4.40. The following applies: pH 4.4. In outline:
as §1

As to `NC(=O)C1OC(Sc2[nH]cnc3ncnc2-3)C(O)C(O)C1O` (stereo unspecified), the Vmax in series [1] came to 1.24e-10; in series [5] it was 7.85e-11; in [7] it was 9.85e-11; in series [8], 8.8e-11. For the same compound, the “Vmax / Km” value in the series filed under Bos taurus [2] turned out to be 1.04e-8; in the series listed under Bos taurus [3], 1.06e-8; in the series listed under Bos taurus [4] it was 1.06e-8; in the series filed under Bos taurus [6], 8.8e-9.
Turning to `N.O=C(O)C1OC(Sc2[nH]cnc3ncnc2-3)C(O)C(O)C1O` (stereo unspecified), the “Vmax / Km” value in the series listed under Bos taurus [2] is on record as 0.0000951; in the series filed under Bos taurus [3] it was 0.000297; in the series filed under Bos taurus [4], 0.000409; in the series listed under Bos taurus [6], 0.000659. In addition, the Vmax in series [5] is 3.73e-8; in series [9] it was 3.95e-8; in series [7], 3.92e-8; in series [8], 2.18e-8.
